This passage reports fold change (FC) and inhibition results from ChEMBL document CHEMBL5653631, “A Potent and Selective ULK1 Inhibitor Suppresses Autophagy and Sensitizes Cancer Cells to Nutrient Stress” (iScience, 2018).

For orientation: inhibition means the relative decrease from the control value, in per cent.

Experiment [1] addresses Cyclin-dependent kinase 12 (Homo sapiens) (UniProt Q9NYV4). Kind of experiment: Inhibition of human recombinant CRK7 at 40 nM related to control ULK1.
Experiment [2] concerns the target Tyrosine-protein kinase Lck (Homo sapiens) (UniProt P06239). Description: Inhibition of human recombinant LCK at 40 nM related to control ULK1.
Experiment [3] addresses Non-receptor tyrosine-protein kinase TYK2 (Homo sapiens) (UniProt P29597). Kind of experiment: Inhibition of human recombinant TYK2 at 40 nM related to control ULK1.
Experiment [4] addresses Calcium/calmodulin-dependent protein kinase type II subunit delta (Homo sapiens) (UniProt Q13557). Kind of experiment: Inhibition of human recombinant CaMK2d at 40 nM related to control ULK1.
For experiment [5], the target named is T1, Inhibitor of nuclear factor kappa-B kinase subunit beta (Homo sapiens) (UniProt O14920).
T1 sequence (whole entry): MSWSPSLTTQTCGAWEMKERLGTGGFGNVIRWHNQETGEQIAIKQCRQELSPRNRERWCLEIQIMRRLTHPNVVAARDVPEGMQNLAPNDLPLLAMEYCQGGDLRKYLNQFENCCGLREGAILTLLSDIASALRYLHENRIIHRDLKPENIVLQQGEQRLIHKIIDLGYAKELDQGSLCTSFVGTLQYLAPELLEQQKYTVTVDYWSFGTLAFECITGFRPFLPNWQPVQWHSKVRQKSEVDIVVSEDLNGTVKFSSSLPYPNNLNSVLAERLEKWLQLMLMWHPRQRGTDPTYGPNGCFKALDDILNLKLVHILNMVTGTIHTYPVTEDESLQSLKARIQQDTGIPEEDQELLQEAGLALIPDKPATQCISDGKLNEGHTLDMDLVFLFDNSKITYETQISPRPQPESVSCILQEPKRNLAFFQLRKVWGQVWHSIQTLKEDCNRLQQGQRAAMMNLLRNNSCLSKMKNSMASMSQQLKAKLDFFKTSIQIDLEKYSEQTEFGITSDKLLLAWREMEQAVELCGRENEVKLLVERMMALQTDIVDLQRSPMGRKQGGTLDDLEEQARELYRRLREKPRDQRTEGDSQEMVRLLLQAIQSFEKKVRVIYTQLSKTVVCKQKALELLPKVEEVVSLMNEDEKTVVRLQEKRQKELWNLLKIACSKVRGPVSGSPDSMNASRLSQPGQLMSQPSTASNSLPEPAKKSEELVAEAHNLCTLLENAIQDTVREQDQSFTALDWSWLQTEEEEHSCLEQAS
Kind of experiment: Inhibition of human recombinant IKKb at 40 nM related to control ULK1.

The target in experiment [6] is T2, Ephrin type-B receptor 1 (Homo sapiens) (UniProt P54762).
T2 sequence (whole entry): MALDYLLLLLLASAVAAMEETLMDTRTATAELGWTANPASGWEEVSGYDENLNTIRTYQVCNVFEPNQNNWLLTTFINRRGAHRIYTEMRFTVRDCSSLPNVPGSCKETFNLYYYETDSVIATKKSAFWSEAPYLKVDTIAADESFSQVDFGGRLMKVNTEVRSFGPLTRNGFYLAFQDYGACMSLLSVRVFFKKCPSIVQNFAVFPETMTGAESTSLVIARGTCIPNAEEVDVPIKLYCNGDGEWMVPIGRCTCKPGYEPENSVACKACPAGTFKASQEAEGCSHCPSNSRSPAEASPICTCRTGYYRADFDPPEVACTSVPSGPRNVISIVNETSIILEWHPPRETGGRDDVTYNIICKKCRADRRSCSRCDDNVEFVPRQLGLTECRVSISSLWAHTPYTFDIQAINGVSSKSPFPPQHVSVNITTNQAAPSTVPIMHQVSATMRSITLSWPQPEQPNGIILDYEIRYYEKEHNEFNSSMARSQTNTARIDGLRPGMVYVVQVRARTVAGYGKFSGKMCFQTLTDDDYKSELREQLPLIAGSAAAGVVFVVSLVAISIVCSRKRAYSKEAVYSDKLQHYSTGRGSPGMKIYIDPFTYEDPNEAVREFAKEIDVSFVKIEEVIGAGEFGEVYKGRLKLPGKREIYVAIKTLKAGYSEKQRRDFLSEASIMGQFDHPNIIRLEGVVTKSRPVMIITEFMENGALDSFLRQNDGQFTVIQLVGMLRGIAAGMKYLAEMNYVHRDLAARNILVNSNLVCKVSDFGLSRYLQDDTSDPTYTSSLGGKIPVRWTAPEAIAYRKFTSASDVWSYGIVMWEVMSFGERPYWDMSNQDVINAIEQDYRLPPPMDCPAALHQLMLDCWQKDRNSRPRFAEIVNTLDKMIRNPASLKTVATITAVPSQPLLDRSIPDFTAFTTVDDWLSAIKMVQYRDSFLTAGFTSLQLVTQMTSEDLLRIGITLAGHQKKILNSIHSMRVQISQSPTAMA
Description: Inhibition of human recombinant EphB1 at 500 nM in presence of ATP by radiometric assay relative to control.

The target of experiment [7] is PAS domain-containing serine/threonine-protein kinase (Homo sapiens) (UniProt Q96RG2). Description: Inhibition of human recombinant PASK at 15 nM in presence of ATP by radiometric assay relative to control.
In experiment [8] the target is Activated CDC42 kinase 1 (Homo sapiens) (UniProt Q07912). Description: Inhibition of human recombinant ACK at 15 nM in presence of ATP by radiometric assay relative to control. Summed up: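 Panel of 327 recombinant human kinases in radiometric activity assays, each screened in duplicate at a single inhibitor concentration; percent activity remaining relative to vehicle control, percent inhibition taken as 100 minus activity remaining.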

Experiment [9] concerns the target T3, Mitogen-activated protein kinase kinase kinase 3 (Homo sapiens) (UniProt Q99759).
T3 sequence (whole entry): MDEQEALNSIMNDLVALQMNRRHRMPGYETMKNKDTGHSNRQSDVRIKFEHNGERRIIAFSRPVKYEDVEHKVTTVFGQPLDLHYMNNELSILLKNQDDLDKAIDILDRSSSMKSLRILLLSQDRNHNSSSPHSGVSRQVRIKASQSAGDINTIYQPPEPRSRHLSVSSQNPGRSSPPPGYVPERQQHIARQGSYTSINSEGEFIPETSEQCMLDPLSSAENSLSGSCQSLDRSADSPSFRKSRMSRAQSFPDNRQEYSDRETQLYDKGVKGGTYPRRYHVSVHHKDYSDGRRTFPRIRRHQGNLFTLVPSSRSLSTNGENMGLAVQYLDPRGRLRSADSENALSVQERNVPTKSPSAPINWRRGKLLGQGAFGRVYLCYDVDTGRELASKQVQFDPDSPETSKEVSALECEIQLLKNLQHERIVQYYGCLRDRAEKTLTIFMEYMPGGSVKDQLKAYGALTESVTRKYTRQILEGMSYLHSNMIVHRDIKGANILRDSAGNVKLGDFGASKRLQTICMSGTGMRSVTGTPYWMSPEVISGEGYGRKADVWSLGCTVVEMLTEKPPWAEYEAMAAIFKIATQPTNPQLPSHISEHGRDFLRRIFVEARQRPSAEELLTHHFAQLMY
Kind of experiment: Inhibition of human recombinant MAP3K3 at 15 nM in presence of ATP by radiometric assay relative to control.

Sequence of Tyrosine-protein kinase Lck (Homo sapiens) (P06239 2-509 limits assumed): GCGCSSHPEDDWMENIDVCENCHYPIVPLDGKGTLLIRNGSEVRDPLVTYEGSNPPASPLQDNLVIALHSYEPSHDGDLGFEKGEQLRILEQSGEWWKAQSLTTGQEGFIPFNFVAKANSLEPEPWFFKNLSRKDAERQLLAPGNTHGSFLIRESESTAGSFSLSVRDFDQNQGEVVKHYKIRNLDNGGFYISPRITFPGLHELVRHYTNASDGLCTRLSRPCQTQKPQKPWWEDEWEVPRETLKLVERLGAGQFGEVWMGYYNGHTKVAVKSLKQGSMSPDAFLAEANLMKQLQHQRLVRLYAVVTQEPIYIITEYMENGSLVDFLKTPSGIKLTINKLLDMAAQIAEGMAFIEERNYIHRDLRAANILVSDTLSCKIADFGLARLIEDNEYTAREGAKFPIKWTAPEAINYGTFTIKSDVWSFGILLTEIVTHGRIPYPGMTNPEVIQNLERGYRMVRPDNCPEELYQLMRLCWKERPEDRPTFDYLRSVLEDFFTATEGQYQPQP
Sequence of PAS domain-containing serine/threonine-protein kinase (Homo sapiens) (Q96RG2 whole entry, the tested form may be a part): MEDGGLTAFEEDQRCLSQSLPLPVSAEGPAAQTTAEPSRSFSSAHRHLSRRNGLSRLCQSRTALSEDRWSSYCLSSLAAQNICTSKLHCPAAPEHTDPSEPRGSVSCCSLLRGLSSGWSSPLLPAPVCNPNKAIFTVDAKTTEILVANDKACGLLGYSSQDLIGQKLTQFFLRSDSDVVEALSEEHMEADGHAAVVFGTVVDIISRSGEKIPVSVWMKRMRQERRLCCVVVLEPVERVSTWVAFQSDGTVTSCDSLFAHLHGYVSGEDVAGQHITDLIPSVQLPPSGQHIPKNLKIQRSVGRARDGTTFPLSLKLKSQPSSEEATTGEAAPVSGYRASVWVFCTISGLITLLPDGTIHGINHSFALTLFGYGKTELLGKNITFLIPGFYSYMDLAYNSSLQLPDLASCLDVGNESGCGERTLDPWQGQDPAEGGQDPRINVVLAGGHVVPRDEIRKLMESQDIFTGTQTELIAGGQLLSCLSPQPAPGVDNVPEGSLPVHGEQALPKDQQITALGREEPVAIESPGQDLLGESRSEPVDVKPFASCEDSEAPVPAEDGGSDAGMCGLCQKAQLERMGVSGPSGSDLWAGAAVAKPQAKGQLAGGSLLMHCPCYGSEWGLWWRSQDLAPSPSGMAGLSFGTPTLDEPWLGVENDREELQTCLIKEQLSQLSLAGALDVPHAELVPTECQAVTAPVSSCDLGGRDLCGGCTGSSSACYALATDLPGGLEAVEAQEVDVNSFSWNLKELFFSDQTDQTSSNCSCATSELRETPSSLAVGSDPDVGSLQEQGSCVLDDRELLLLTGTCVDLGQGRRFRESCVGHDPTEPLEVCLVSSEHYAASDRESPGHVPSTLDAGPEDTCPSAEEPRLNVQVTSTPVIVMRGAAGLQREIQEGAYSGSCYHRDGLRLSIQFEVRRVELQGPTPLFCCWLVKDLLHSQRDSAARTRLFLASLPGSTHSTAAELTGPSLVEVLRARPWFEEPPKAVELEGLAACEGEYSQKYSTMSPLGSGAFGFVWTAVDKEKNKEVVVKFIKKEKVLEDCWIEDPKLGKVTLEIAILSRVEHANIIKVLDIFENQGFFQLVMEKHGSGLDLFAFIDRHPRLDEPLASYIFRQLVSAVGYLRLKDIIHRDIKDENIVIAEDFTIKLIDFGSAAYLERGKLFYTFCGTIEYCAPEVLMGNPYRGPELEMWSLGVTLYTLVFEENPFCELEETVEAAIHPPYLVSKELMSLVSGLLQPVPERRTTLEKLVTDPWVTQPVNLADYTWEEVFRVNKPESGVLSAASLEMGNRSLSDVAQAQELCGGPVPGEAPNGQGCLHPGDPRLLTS
Sequence of Cyclin-dependent kinase 12 (Homo sapiens) (Q9NYV4 whole entry, looked up): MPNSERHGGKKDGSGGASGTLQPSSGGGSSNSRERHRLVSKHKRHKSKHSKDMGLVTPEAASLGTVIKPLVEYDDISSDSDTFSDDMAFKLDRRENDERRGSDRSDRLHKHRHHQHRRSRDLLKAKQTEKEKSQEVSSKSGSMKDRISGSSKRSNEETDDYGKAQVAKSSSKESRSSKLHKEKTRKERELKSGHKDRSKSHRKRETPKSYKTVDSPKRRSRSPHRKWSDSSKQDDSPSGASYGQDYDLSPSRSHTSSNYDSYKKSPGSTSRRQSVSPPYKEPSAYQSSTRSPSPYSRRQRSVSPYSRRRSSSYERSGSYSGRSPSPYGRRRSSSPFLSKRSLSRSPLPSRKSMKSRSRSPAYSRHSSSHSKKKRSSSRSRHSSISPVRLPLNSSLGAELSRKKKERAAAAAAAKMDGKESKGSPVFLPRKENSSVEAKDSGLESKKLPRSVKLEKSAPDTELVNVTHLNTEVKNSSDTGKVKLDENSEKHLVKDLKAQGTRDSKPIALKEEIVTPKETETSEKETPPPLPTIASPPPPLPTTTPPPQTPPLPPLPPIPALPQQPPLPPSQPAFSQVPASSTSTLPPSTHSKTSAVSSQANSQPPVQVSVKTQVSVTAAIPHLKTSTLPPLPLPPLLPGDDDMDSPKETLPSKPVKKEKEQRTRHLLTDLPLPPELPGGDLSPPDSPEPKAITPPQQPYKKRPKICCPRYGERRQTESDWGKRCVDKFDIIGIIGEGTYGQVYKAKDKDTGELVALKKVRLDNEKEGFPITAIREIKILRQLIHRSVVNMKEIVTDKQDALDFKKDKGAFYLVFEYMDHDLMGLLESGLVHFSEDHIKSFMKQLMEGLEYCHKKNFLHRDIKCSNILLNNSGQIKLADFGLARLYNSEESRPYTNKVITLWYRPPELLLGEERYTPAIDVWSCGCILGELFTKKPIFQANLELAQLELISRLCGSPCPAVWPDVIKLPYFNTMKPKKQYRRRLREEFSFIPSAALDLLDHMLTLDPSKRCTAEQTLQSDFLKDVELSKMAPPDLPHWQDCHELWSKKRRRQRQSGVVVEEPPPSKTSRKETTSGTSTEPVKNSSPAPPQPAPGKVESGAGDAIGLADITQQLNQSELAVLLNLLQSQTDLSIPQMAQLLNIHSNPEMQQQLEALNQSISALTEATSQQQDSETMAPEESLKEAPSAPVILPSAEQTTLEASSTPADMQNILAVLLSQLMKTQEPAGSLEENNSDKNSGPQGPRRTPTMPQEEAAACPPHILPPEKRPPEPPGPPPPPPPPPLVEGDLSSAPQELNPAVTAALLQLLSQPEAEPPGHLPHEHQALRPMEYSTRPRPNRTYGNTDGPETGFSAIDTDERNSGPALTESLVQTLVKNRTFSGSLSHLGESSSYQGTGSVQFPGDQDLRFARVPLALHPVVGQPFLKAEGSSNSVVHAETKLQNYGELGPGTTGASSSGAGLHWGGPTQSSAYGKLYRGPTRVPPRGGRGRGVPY
Sequence of Calcium/calmodulin-dependent protein kinase type II subunit delta (Homo sapiens) (Q13557 whole entry): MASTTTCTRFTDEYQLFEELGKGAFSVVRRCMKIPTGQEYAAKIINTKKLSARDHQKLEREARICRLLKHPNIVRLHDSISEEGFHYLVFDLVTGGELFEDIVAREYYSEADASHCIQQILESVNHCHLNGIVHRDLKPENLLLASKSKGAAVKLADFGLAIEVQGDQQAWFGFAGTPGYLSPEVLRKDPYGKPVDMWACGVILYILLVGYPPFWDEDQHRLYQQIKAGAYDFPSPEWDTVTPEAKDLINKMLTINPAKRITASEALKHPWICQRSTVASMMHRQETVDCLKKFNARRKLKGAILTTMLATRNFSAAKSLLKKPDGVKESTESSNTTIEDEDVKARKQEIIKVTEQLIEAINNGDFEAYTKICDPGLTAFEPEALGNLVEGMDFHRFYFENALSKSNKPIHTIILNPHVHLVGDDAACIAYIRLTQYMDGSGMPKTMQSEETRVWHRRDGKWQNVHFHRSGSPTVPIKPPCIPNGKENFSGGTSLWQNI
Sequence of Activated CDC42 kinase 1 (Homo sapiens) (Q07912 whole entry, looked up): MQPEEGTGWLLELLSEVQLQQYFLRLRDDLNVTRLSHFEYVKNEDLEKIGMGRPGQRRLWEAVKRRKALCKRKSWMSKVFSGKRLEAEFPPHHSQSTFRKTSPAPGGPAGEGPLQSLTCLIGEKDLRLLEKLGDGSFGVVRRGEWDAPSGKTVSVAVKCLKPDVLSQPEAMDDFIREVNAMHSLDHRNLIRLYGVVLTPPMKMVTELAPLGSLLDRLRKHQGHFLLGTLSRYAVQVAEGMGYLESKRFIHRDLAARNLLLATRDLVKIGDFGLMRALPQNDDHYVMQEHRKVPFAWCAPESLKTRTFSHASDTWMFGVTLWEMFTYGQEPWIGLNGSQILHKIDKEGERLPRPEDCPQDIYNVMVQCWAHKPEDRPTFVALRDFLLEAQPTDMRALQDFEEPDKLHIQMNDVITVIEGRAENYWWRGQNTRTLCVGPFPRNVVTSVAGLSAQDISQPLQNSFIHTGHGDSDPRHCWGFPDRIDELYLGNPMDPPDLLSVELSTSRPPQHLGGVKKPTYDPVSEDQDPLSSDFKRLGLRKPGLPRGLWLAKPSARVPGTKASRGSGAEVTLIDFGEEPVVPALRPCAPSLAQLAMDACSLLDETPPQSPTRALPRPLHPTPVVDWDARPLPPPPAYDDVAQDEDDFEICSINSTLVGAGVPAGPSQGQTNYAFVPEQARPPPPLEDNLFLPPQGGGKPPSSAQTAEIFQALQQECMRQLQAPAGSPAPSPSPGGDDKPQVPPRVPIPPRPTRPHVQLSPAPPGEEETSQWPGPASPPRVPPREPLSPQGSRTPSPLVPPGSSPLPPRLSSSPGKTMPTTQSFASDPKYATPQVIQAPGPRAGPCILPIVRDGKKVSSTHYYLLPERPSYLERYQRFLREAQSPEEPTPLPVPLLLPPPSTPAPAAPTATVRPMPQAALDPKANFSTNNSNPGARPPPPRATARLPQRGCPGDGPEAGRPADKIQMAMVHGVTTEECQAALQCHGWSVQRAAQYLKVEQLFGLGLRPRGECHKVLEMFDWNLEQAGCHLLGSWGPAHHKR

For the compound `O=C(N[C@@H](C1CC1)C(F)(F)F)c1cc(-c2cnn3cc(-c4ccc(F)cc4)cnc23)cs1`, the fold change (FC) in experiment [1] was 0.1; in experiment [2], 0; in experiment [3], 0.01; in experiment [4] it was 0.01; in experiment [5], 0.

Consider `CNC(=O)c1ccccc1Oc1nc(Nc2cc(OC)c(OC)c(OC)c2)ncc1Br`, for which the inhibition in experiment [6] was 10%.

With `CC(C)[C@H](NC(=O)c1cc(-c2cnn3cc(-c4ccc(OCCN5CCCCC5)cc4)cnc23)cs1)C(F)(F)F`, the figures for the inhibition in experiment [7], in experiment [8] and in experiment [9] were 0%, 0% and 3%, respectively.
